Reference: ChEMBL document CHEMBL1165950, “Design and synthesis of new potent anticancer pyrazoles with high FLT3 kinase inhibitory selectivity” (Bioorg Med Chem, 2010)

Key:
Format in all cases: functional
HOP-92 = experiment: Growth inhibition of human HOP92 cells after 48 hrs by sulforhodamine B assay; conditions: HOP-92, 48 h; for CC50: read-out: LC50 (the source's name)
Summary of the method: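 NCI 60-cell screen, five-dose mode. Cells grown in RPMI 1640 with 5% FBS and 2 mM L-glutamine and plated at 5000-40,000 cells/well according to doubling time. After 24 h preincubation, a Tz plate was TCA-fixed. Five concentrations (10-fold or 1/2 log dilutions) were applied for 48 h at 37 °C. SRB staining read at 515 nm. IC50 taken from [(Ti-Tz)/(C-Tz)]×100 = 50.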

HL-60(TB) = experiment: Cytotoxicity against human HL-60(TB) cells assessed as cell growth at 10 uM after 48 hrs by sulforhodamine B assay; conditions: HL-60, 48 h, read-out: Activity
Summary of the method: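 NCI 60-cell panel. Cells are grown in RPMI 1640 with 5% FBS and 2 mM L-glutamine, seeded at 5000–40,000 cells/well according to doubling time, and preincubated 24 h. Time-zero plates are TCA-fixed. Compound from DMSO stock is given at five 10-fold or 1/2-log concentrations for 48 h at 37 °C, 5% CO2. Suspension cells are fixed with 80% TCA (final 16%) and SRB-stained, with absorbance at 515 nm. Percent growth is derived from Tz, control and test readings.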

K562 = experiment: Cytotoxicity against human K562 cells assessed as cell growth at 10 uM; conditions: read-out: Activity
Summary of the method: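 Single-dose NCI-60 screen at 10 µM. Cells were grown in RPMI 1640 with 5% FBS and 2 mM L-glutamine, then treated for 48 h at 37 °C. Protein was measured by SRB staining with absorbance at 515 nm. Percentage growth was recorded, and inhibition percentage was calculated as 100 minus growth percentage.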

SNB-75 = experiment: Cytotoxicity against human SNB75 cells assessed as cell growth at 10 uM; conditions: read-out: Activity
Summary of the method: (§1)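 NCI-60 screen: cells grown in RPMI 1640 with 5% FBS and 2 mM L-glutamine, plated at 5000–40,000 cells/well according to doubling time, and preincubated 24 h at 37 °C, 5% CO2. The single 10 µM dose (DMSO stock) was added, then incubated 48 h. Cells were TCA-fixed and stained with 0.4% SRB, read at 515 nm, and growth % calculated against time-zero and control plates.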

HCT-116 = experiment: Cytotoxicity against human HCT116 cells assessed as cell growth at 1 uM after 48 hrs by sulforhodamine B assay; conditions: HCT-116, 48 h, read-out: Activity
OVCAR-3 = experiment: Cytotoxicity against human OVCAR-3 cells assessed as cell growth at 10 uM; conditions: read-out: Activity; summary of the method: as §1
ACHN = experiment: Cytotoxicity against human ACHN cells assessed as cell growth at 1 uM after 48 hrs by sulforhodamine B assay; conditions: read-out: Activity
Summary of the method: (§2)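 NCI-60 five-dose screen. Cells were grown in RPMI 1640 with 5% FBS and 2 mM L-glutamine, plated at 5000–40,000 cells/well and preincubated for 24 h. Time-zero plates were TCA-fixed. DMSO-solubilized drug was added at five concentrations (10-fold or ½-log serial dilutions) for 48 h at 37 °C, 5% CO2. Cells were TCA-fixed, stained with 0.4% SRB and read at 515 nm. Percent growth used time-zero, control and test absorbances.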

SK-MEL-2 = experiment: Cytotoxicity against human SK-MEL-2 cells assessed as cell growth at 0.001 uM after 48 hrs by sulforhodamine B assay; conditions: SK-MEL-2, 48 h, read-out: Activity
Malme-3M = experiment: Cytotoxicity against human MALME-3M cells assessed as cell growth at 0.001 uM after 48 hrs by sulforhodamine B assay; conditions: read-out: Activity
CCRF-CEM = experiment: Growth inhibition of human CCRF-CEM cells after 48 hrs by sulforhodamine B assay
Summary of the method: (§3)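 NCI five-dose SRB assay in RPMI 1640 with 5% FBS and 2 mM L-glutamine. Cells were preincubated 24 h, then exposed 48 h at 37 °C to five concentrations (10-fold or half-log serial dilutions from DMSO stocks). TCA fixation, SRB staining, and absorbance at 515 nm followed. IC50 was taken where [(Ti−Tz)/(C−Tz)]×100 = 50, with Tz as time-zero cell density.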

MOLT-4 = experiment: Cytotoxicity against human MOLT4 cells assessed as cell growth at 0.001 uM after 48 hrs by sulforhodamine B assay; conditions: MOLT-4, 48 h, read-out: Activity
PC-3 = experiment: Cytotoxicity against human PC3 cells assessed as cell growth at 0.01 uM after 48 hrs by sulforhodamine B assay; conditions: PC-3, 48 h, read-out: Activity
UACC-257 = experiment: Cytotoxicity against human UACC257 cells assessed as cell growth at 10 uM; conditions: read-out: Activity; summary of the method: as §1
HT-29 = experiment: Cytotoxicity against human HT-29 cells assessed as cell growth at 100 nM after 48 hrs by sulforhodamine B assay; conditions: HT-29, 48 h, read-out: Activity
786-0 = experiment: Cytotoxicity against human 786-0 cells assessed as cell growth at 0.001 uM after 48 hrs by sulforhodamine B assay; conditions: 786-0, 48 h, read-out: Activity; summary of the method: as §2
SW-620 [1] = experiment: Cytotoxicity against human SW620 cells assessed as cell growth at 0.001 uM after 48 hrs by sulforhodamine B assay; conditions: SW-620, 48 h, read-out: Activity
NCI-H460 = experiment: Cytotoxicity against human NCI-H460 cells assessed as cell growth at 0.01 uM after 48 hrs by sulforhodamine B assay; conditions: NCI-H460, 48 h, read-out: Activity
OVCAR-5 = experiment: Cytotoxicity against human OVCAR5 cells assessed as cell growth at 1 uM after 48 hrs by sulforhodamine B assay; conditions: OVCAR-5, 48 h, read-out: Activity
NCI-H23 = experiment: Cytotoxicity against human NCI-H23 cells assessed as cell growth at 10 uM; conditions: read-out: Activity; summary of the method: as §1
SW-620 [2] = experiment: Cytotoxicity against human SW620 cells assessed as cell growth at 0.01 uM after 48 hrs by sulforhodamine B assay; conditions: SW-620, 48 h, read-out: Activity
RXF 393 = experiment: Cytotoxicity against human RXF393 cells assessed as cell growth at 10 uM; conditions: read-out: Activity; summary of the method: as §1
HCT-15 = experiment: Cytotoxicity against human HCT15 cells assessed as cell growth at 1 uM after 48 hrs by sulforhodamine B assay; conditions: HCT-15, 48 h, read-out: Activity
SNB-19 = experiment: Cytotoxicity against human SNB19 cells assessed as cell growth at 100 nM after 48 hrs by sulforhodamine B assay; conditions: SNB-19, 48 h, read-out: Activity
MCF7 = experiment: Cytotoxicity against human MCF7 cells assessed as cell growth at 0.01 uM after 48 hrs by sulforhodamine B assay; conditions: MCF7, 48 h, read-out: Activity
NCI-H322M = experiment: Cytotoxicity against human NCI-H322M cells assessed as cell growth at 0.01 uM after 48 hrs by sulforhodamine B assay; conditions: read-out: Activity
A549 = experiment: Growth inhibition of human A549 cells after 48 hrs by sulforhodamine B assay; conditions: A549, 48 h; summary of the method: as §3

In the case of `COc1cc(C)cc(-c2nn(CC#N)cc2-c2ccc(-c3cccc(C(C)=O)c3)nc2)c1`, the GI50 (HOP-92) is reported as 2.63 µM, the TGI (HOP-92) is reported as 9.09 µM and the CC50 (HOP-92) is reported as greater than 100 µM. The growth at 10 µM (HL-60(TB)) was -8%, the growth at 10 µM (K562) was 16.4% and the growth at 10 µM (SNB-75) was -23.9%. For the same compound, the growth at 1 µM (HCT-116) was 1%, the growth at 10 µM (OVCAR-3) was 12.5% and the growth at 1 µM (ACHN) was 24%. For the same compound, the growth at 0.001 µM (SK-MEL-2) was 89%, the growth at 0.001 µM (Malme-3M) was 97% and the GI50 (CCRF-CEM) was 2.61 µM. The LC50 (CCRF-CEM) was greater than 100 µM, the TGI (CCRF-CEM) was greater than 100 µM and the growth at 0.001 µM (MOLT-4) was 97%. For the same compound, the growth at 0.01 µM (PC-3) was 88%, the growth at 10 µM (UACC-257) was 50.8% and the growth at 0.1 µM (HT-29) was 99%. The growth at 0.001 µM (786-0) was 97%, the growth at 0.001 µM (SW-620 [1]) was 96% and the growth at 0.01 µM (NCI-H460) was 104%. It also gave a growth at 1 µM (OVCAR-5) of 21%, a growth at 10 µM (NCI-H23) of 25.1% and a growth at 0.01 µM (SW-620 [2]) of 91%. For the same compound, the growth at 10 µM (RXF 393) was -51%, the growth at 1 µM (HCT-15) was 12% and the growth at 0.1 µM (SNB-19) was 99%. For the same compound, the growth at 0.01 µM (MCF7) was 97%, the growth at 0.01 µM (NCI-H322M) was 91% and the GI50 (A549) was 3.87 µM. It also gave an LC50 (A549) greater than 100 µM and a TGI (A549) of 30.8 µM.

With `COc1cc(C)cc(-c2nn(CC#N)cc2-c2ccnc(-c3ccc(N(C)C)cc3)c2)c1` the GI50 (HOP-92) was 0.557 µM, the TGI (HOP-92) was 26.6 µM and the CC50 (HOP-92) was greater than 100 µM. The growth at 10 µM (HL-60(TB)) was -27%, the growth at 10 µM (K562) was 9.86% and the growth at 10 µM (SNB-75) was -25.5%. The growth at 1 µM (HCT-116) was -41%, the growth at 10 µM (OVCAR-3) was 2.79% and the growth at 1 µM (ACHN) was 2%. It also gave a growth at 0.001 µM (SK-MEL-2) of 117%, a growth at 0.001 µM (Malme-3M) of 88% and a GI50 (CCRF-CEM) of 0.454 µM. The LC50 (CCRF-CEM) was greater than 100 µM, the TGI (CCRF-CEM) was greater than 100 µM and the growth at 0.001 µM (MOLT-4) was 102%. For the same compound, the growth at 0.01 µM (PC-3) was 96%, the growth at 10 µM (UACC-257) was 68.2% and the growth at 0.1 µM (HT-29) was 25%. For the same compound, the growth at 0.001 µM (786-0) was 101%, the growth at 0.001 µM (SW-620 [1]) was 98% and the growth at 0.01 µM (NCI-H460) was 106%. The growth at 1 µM (OVCAR-5) was 31%, the growth at 10 µM (NCI-H23) was -3.77% and the growth at 0.01 µM (SW-620 [2]) was 90%. The growth at 10 µM (RXF 393) was -17.1%, the growth at 1 µM (HCT-15) was -1% and the growth at 0.1 µM (SNB-19) was 35%. It also gave a growth at 0.01 µM (MCF7) of 38%, a growth at 0.01 µM (NCI-H322M) of 108% and a GI50 (A549) of 0.583 µM. It also gave an LC50 (A549) greater than 100 µM and a TGI (A549) of 483 µM.

`COc1cc(C)cc(-c2c(-c3ccnc(-c4ccc(C(C)=O)cc4)c3)cnn2CC#N)c1` showed a GI50 (HOP-92) of 1.46 µM, a TGI (HOP-92) of 7.56 µM and a CC50 (HOP-92) greater than 100 µM. For the same compound, the growth at 10 µM (HL-60(TB)) was -3%, the growth at 10 µM (K562) was 30.1% and the growth at 10 µM (SNB-75) was 57.9%. The growth at 1 µM (HCT-116) was -27%, the growth at 10 µM (OVCAR-3) was 100% and the growth at 1 µM (ACHN) was 21%. The growth at 0.001 µM (SK-MEL-2) was 92%, the growth at 0.001 µM (Malme-3M) was 105% and the GI50 (CCRF-CEM) was 2.97 µM. The LC50 (CCRF-CEM) was greater than 100 µM, the TGI (CCRF-CEM) was greater than 100 µM and the growth at 0.001 µM (MOLT-4) was 102%. The growth at 0.01 µM (PC-3) was 88%, the growth at 10 µM (UACC-257) was 92.8% and the growth at 0.1 µM (HT-29) was 95%. For the same compound, the growth at 0.001 µM (786-0) was 102%, the growth at 0.001 µM (SW-620 [1]) was 96% and the growth at 0.01 µM (NCI-H460) was 98%. For the same compound, the growth at 1 µM (OVCAR-5) was 60%, the growth at 10 µM (NCI-H23) was 83.7% and the growth at 0.01 µM (SW-620 [2]) was 88%. For the same compound, the growth at 10 µM (RXF 393) was 54.8%, the growth at 1 µM (HCT-15) was 12% and the growth at 0.1 µM (SNB-19) was 99%. For the same compound, the growth at 0.01 µM (MCF7) was 92%, the growth at 0.01 µM (NCI-H322M) was 95% and the GI50 (A549) was 3.68 µM. It also gave an LC50 (A549) greater than 100 µM and a TGI (A549) greater than 100 µM.
